From paper PMC7397737 (Chemical research in toxicology, 2019)
“And” between values parts separate entries of the source, which are not always exact repeats. Identical values can stand only once. Blank lines part the entries; values can stand above or below the molecule they belong to.

Tests used:
[1] = system: stearoyl-CoA desaturase 1 (SCD1); test: Hepatic Scd1 mRNA; assay type: in vivo, mouse; conditions: for mRNA levels of Scd1 in liver: qPCR, vs control mice
Summary of the method: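 C57BL/6J mice (n = 6; n = 4 in SCD1-inhibitor study) gavaged with test compound 100 mg/kg every 24 h ×3, vehicle 0.5% CMC-Na. Where used, SCD1 inhibitor (DMSO/Tween 80/saline 1:2:97) was given i.p. twice daily, 10 mg/kg/day, starting before first dose. Liver flash-frozen. Western: RIPA/PMSF lysate, 10 μg protein, 10% SDS-PAGE, PVDF, ECL detection. mRNA by qRT-PCR.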

C57BL/6J mice [2] = test: Experiment 6: elemicin versus 1′-hydroxyelemicin toxicity at the same dose; assay type: in vivo, mouse
[3] = mouse, in vivo, 100 mg/kg
[4] = system: CYPs in pooled mouse liver microsomes (MLMs); test: Chemical inhibition of 1′-hydroxyelemicin formation in liver microsomes; assay type: in vitro ADME; conditions: 50 μM elemicin, MLMs 0.5 mg/mL, 40 min
C57BL/6J mice [5] = test: Experiment 5: alpha-naphthoflavone with elemicin in mice; assay type: in vivo, mouse; conditions: alpha-naphthoflavone 80 mg/kg/day i.p. + elemicin 500 mg/kg oral for 7 days
C57BL/6J mice [6] = test: Experiment 3: high-oleic acid diet with 1′-hydroxyelemicin in mice; assay type: in vivo, mouse; conditions: high-oleic acid diet + 100 mg/kg 1′-hydroxyelemicin 3 days
human recombinant CYP2A6 = target: T1, human recombinant CYP2A6 (Homo sapiens, UniProt P11509); test: Kinetics of elemicin 1′-hydroxylation by recombinant CYP2A6; assay type: in vitro ADME
T1 sequence (P11509 1-494): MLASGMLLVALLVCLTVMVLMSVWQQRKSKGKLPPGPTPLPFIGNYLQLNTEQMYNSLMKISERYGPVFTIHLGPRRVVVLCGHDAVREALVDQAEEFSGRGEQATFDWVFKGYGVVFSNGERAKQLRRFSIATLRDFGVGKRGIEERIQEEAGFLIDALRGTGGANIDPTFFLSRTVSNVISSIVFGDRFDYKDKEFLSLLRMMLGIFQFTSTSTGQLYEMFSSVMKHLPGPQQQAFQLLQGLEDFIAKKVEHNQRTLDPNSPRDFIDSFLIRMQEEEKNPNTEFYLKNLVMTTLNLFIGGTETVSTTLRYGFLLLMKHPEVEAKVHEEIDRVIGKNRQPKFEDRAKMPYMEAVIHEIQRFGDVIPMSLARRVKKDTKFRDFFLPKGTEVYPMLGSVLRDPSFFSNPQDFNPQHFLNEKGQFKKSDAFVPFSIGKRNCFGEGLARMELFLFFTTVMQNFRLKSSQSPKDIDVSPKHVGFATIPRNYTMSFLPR

C57BL/6J mice [7] = test: Experiment 1: toxicity of elemicin in mice, 3 weeks; assay type: in vivo, mouse
human recombinant CYP1A1 = target: T2, human recombinant CYP1A1 (Homo sapiens, UniProt P04798); test: Kinetics of elemicin 1′-hydroxylation by recombinant CYP1A1; assay type: in vitro ADME
T2 sequence (P04798 1-512): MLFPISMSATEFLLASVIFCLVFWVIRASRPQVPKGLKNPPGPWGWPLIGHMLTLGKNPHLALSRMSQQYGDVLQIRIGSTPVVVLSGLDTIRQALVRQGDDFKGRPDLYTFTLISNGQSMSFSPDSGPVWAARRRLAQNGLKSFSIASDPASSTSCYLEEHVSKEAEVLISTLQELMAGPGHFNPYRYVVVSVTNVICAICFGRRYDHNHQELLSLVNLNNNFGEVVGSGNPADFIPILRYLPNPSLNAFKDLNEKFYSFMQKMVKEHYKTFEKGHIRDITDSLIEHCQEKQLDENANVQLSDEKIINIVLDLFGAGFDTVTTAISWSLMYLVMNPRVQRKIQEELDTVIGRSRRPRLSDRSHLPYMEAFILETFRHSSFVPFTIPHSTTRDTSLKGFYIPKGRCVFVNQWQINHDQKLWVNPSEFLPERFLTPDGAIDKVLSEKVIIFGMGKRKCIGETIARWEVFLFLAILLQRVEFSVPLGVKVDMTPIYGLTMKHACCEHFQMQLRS

C57BL/6J mice [8] = test: Experiment 4: SCD1 suppression by A939572 with 1′-hydroxyelemicin in mice; assay type: in vivo, mouse; conditions: A939572 10 mg/kg/day i.p. + 100 mg/kg 1′-hydroxyelemicin
[9] = substrate: C=CCc1cc(OC)c(OC)c(OC)c1; test: Kinetics of elemicin 1′-hydroxylation by recombinant CYP1A1; assay type: in vitro ADME, human; conditions: other: 1′-hydroxyelemicin formation from elemicin, mean ± SD
[10] = substrate: C=CCc1cc(OC)c(OC)c(OC)c1; test: Kinetics of elemicin 1′-hydroxylation by recombinant CYP2C19; assay type: in vitro ADME, human; conditions: other: 1′-hydroxyelemicin formation from elemicin, mean ± SD
[11] = substrate: C=CCc1cc(OC)c(OC)c(OC)c1; test: Kinetics of elemicin 1′-hydroxylation by recombinant CYP2A6; assay type: in vitro ADME, human; conditions: other: 1′-hydroxyelemicin formation from elemicin, mean ± SD
[12] = substrate: C=CCc1cc(OC)c(OC)c(OC)c1; test: Kinetics of elemicin 1′-hydroxylation by recombinant CYP1A2; assay type: in vitro ADME, human; conditions: other: 1′-hydroxyelemicin formation from elemicin, mean ± SD
[13] = 1′-hydroxyelemicin 100 mg/kg oral, 3 days
[14] = elemicin 500 mg/kg oral, 3 weeks
[15] = 500 mg/kg oral every 24 h for 3 weeks, vs control group
[16] = 500 mg/kg oral, 3 weeks, vs control group

- GSH adduct in urine [3]: observed in the urine
Molecule: C=CC(O)c1cc(OC)c(OC)c(OC)c1 (stereo not shown) [1′-hydroxyelemicin]
- SCD1 protein in liver (Western blot) [1, 13]: decreased
- mRNA levels of Scd1 in liver [1, 13]: clearly decreased
- liver index compared with the same dose of elemicin (C57BL/6J mice [2]; mouse, in vivo): higher

- inhibitory effect against 1′-hydroxyelemicin generation ([4]; inhibitor 1 μM (CYP1A1/2)): relative higher inhibitory effects
Molecule: O=c1cc(-c2ccccc2)oc2c1ccc1ccccc12 [α-naphthoflavone]
- elemicin-induced hepatomegaly (C57BL/6J mice [5]): significantly alleviate

Molecule: CCCCCCCC/C=C\CCCCCCCC(=O)O [oleic acid]
- 16:1-LPC, 18:1-LPC and 18:2-LPC levels in plasma (C57BL/6J mice [6]): ameliorated the decrease
- ratios of 18:1-LPC to 18:0-LPC and 16:1-LPC to 16:0-LPC in plasma (C57BL/6J mice [6]): increased to normal level
- hepatic TG content (C57BL/6J mice [6]; vs control mice): still higher than that of control mice
- liver size (C57BL/6J mice [6]; vs control mice): still higher than that of control mice

Molecule: C=CCc1cc(OC)c(OC)c(OC)c1 [elemicin, 3,4,5-trimethoxyallylbenzene]
- SCD1 protein in liver (Western blot) [1, 14]: decreased
- mRNA levels of Scd1 in liver [1, 14]: clearly decreased
- Vmax (human recombinant CYP2A6; 1′-hydroxyelemicin formation from elemicin, mean ± SD): 0.524 ± 0.110 nmol min^−1 nmol P450^−1
- in vitro catalytic efficiency (human recombinant CYP2A6; Vmax/Km × 1000 μL): 0.520 μL min^−1 nmol P450^−1
- hepatomegaly (C57BL/6J mice [2]; 100 mg/kg for 3 days, mice): did not result in hepatomegaly
- histopathological analysis of hepatic tissue (C57BL/6J mice [7]; 500 mg/kg oral every 24 h for 3 weeks, H&E): cytoplasmic pale staining, hepatocyte swelling and the cytoplasm seemed abnormal around the central vein
- TG levels in liver (C57BL/6J mice [7]; [15]): significantly elevated
- TG levels in plasma (C57BL/6J mice [7]; [15]): significantly elevated
- liver weights (hepatic index) (C57BL/6J mice [7]; [15]): increased
- serum ALT (C57BL/6J mice [7]; [15]): no significant changes
- total plasma GSH and GSSG (C57BL/6J mice [7]; [15]): reduced
- ratios of 18:1-LPC to 18:0-LPC and 16:1-LPC to 16:0-LPC in plasma (C57BL/6J mice [7]; [16]): dramatically reduced
- saturated LPC (18:0-LPC) in plasma (C57BL/6J mice [7]; [16]): significantly increased
- unsaturated LPCs (18:1-, 18:2-, 16:1-, 20:4-LPC) in plasma (C57BL/6J mice [7]; [16]): obviously reduced
- Vmax (human recombinant CYP1A1): 1.80 ± 0.045 nmol ● min^−1 nmol ● CYP^−1
- in vitro catalytic efficiency (human recombinant CYP1A1; Vmax/Km × 1000 μL): 140.062 μL min^−1 nmol P450^−1

- inhibitory effect against 1′-hydroxyelemicin generation ([4]; inhibitor 10 μM (CYP3A4)): relative higher inhibitory effects
Molecule: CC(=O)N1CCN(c2ccc(OCC3COC(Cn4ccnc4)(c4ccc(Cl)cc4Cl)O3)cc2)CC1 (stereo not shown) [ketoconazole]

- levels of monounsaturated-LPCs in plasma (C57BL/6J mice [8]; A + E′ group): further decreased
- TG levels in plasma (C57BL/6J mice [8]; A + E′ vs E′ group): markedly elevated
- ratio of unsaturated-LPCs to saturated-LPCs (C57BL/6J mice [8]; A + E′ vs E′ group): significantly reduced
Molecule: CNC(=O)c1cccc(NC(=O)N2CCC(Oc3ccccc3Cl)CC2)c1 [A939572]
- SCD1 expression in liver (Western blot) ([1]; A939572 10 mg/kg/day i.p. + 100 mg/kg 1′-hydroxyelemicin, A + E′ group): significantly decreased

B1: human recombinant CYP1A1 (Homo sapiens) (protein)
chain: MLFPISMSATEFLLASVIFCLVFWVIRASRPQVPKGLKNPPGPWGWPLIGHMLTLGKNPHLALSRMSQQYGDVLQIRIGSTPVVVLSGLDTIRQALVRQGDDFKGRPDLYTFTLISNGQSMSFSPDSGPVWAARRRLAQNGLKSFSIASDPASSTSCYLEEHVSKEAEVLISTLQELMAGPGHFNPYRYVVVSVTNVICAICFGRRYDHNHQELLSLVNLNNNFGEVVGSGNPADFIPILRYLPNPSLNAFKDLNEKFYSFMQKMVKEHYKTFEKGHIRDITDSLIEHCQEKQLDENANVQLSDEKIINIVLDLFGAGFDTVTTAISWSLMYLVMNPRVQRKIQEELDTVIGRSRRPRLSDRSHLPYMEAFILETFRHSSFVPFTIPHSTTRDTSLKGFYIPKGRCVFVNQWQINHDQKLWVNPSEFLPERFLTPDGAIDKVLSEKVIIFGMGKRKCIGETIARWEVFLFLAILLQRVEFSVPLGVKVDMTPIYGLTMKHACCEHFQMQLRS
- Km [9]: 12.9 ± 1.26 µM and 12.880 ± 1.265 µM
- kcat/Km [9]: 140 μL min^−1 nmol CYP^−1

B2: human recombinant CYP2C19 (Homo sapiens) (protein)
chain: MDPFVVLVLCLSCLLLLSIWRQSSGRGKLPPGPTPLPVIGNILQIDIKDVSKSLTNLSKIYGPVFTLYFGLERMVVLHGYEVVKEALIDLGEEFSGRGHFPLAERANRGFGIVFSNGKRWKEIRRFSLMTLRNFGMGKRSIEDRVQEEARCLVEELRKTKASPCDPTFILGCAPCNVICSIIFQKRFDYKDQQFLNLMEKLNENIRIVSTPWIQICNNFPTIIDYFPGTHNKLLKNLAFMESDILEKVKEHQESMDINNPRDFIDCFLIKMEKEKQNQQSEFTIENLVITAADLLGAGTETTSTTLRYALLLLLKHPEVTAKVQEEIERVIGRNRSPCMQDRGHMPYTDAVVHEVQRYIDLIPTSLPHAVTCDVKFRNYLIPKGTTILTSLTSVLHDNKEFPNPEMFDPRHFLDEGGNFKKSNYFMPFSAGKRICVGEGLARMELFLFLTFILQNFNLKSLIDPKDLDTTPVVNGFASVPPFYQLCFIPV
- Km [10]: 43.430 ± 3.613 µM
- kcat [10]: 0.00792 ± 0.0002 s⁻¹
- kcat/Km [10]: 182 M⁻¹ s⁻¹

B3: human recombinant CYP2A6 (Homo sapiens) (protein)
chain: MLASGMLLVALLVCLTVMVLMSVWQQRKSKGKLPPGPTPLPFIGNYLQLNTEQMYNSLMKISERYGPVFTIHLGPRRVVVLCGHDAVREALVDQAEEFSGRGEQATFDWVFKGYGVVFSNGERAKQLRRFSIATLRDFGVGKRGIEERIQEEAGFLIDALRGTGGANIDPTFFLSRTVSNVISSIVFGDRFDYKDKEFLSLLRMMLGIFQFTSTSTGQLYEMFSSVMKHLPGPQQQAFQLLQGLEDFIAKKVEHNQRTLDPNSPRDFIDSFLIRMQEEEKNPNTEFYLKNLVMTTLNLFIGGTETVSTTLRYGFLLLMKHPEVEAKVHEEIDRVIGKNRQPKFEDRAKMPYMEAVIHEIQRFGDVIPMSLARRVKKDTKFRDFFLPKGTEVYPMLGSVLRDPSFFSNPQDFNPQHFLNEKGQFKKSDAFVPFSIGKRNCFGEGLARMELFLFFTTVMQNFRLKSSQSPKDIDVSPKHVGFATIPRNYTMSFLPR
- Km [11]: 1007.000 ± 293.000 µM

B4: human recombinant CYP1A2 (Homo sapiens) (protein)
chain: MALSQSVPFSATELLLASAIFCLVFWVLKGLRPRVPKGLKSPPEPWGWPLLGHVLTLGKNPHLALSRMSQRYGDVLQIRIGSTPVLVLSRLDTIRQALVRQGDDFKGRPDLYTSTLITDGQSLTFSTDSGPVWAARRRLAQNALNTFSIASDPASSSSCYLEEHVSKEAKALISRLQELMAGPGHFDPYNQVVVSVANVIGAMCFGQHFPESSDEMLSLVKNTHEFVETASSGNPLDFFPILRYLPNPALQRFKAFNQRFLWFLQKTVQEHYQDFDKNSVRDITGALFKHSKKGPRASGNLIPQEKIVNLVNDIFGAGFDTVTTAISWSLMYLVTKPEIQRKIQKELDTVIGRERRPRLSDRPQLPYLEAFILETFRHSSFLPFTIPHSTTRDTTLNGFYIPKKCCVFVNQWQVNHDPELWEDPSEFRPERFLTADGTAINKPLSEKMMLFGMGKRRCIGEVLAKWEIFLFLAILLQQLEFSVPPGVKVDLTPIYGLTMKHARCEHVQARLRFSIN
- Km [12]: 15.850 ± 3.067 µM
- kcat [12]: 0.0067 ± 0.00035 s⁻¹
- kcat/Km [12]: 423 M⁻¹ s⁻¹
